Laboratory results from PubChem BioAssay.
Active and inactive are the calls of the source.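 The calls were made as follows, unless noted: active = fluorescence slope higher than the sample average by over 3 SD (cut at about -0.22 in these data, passing the limit was not always enough); inactive = the rest.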

Tests used:
[1] = inhibitors of TNFa-induced NFkB p65 translocation, primary screen, imaging, HUVEC, MLSMR starter and 10KST1 sets (AID 438;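 active = inhibition above 20% together with a positive visual image hit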;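 also: compound added about 3h40 before a 20 min TNFalpha stimulation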;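 as to inhibition: signal is the nuclear over cytoplasmic p65 intensity ratio per well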); conditions: HUVEC TNFa-induced p65 nuclear translocation; cell count: measured here: nuclei count (cytotoxicity indicator), at 2.08 µM; inhibition: at 2 µM, stronger effect = higher value, 0% TNFa-plus-vehicle, 100% no-TNFa wells
[2] = endothelial E-selectin expression blockers – imaging, HUVEC, immunofluorescence, MLSMR starter and 10KST1 sets, primary screen (AID 487;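 active = visually confirmed hit in the image check and inhibition above 20%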;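 as to inhibition: signal is fraction of cell area covered by stained E-selectin grains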;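 as to nuclei count: 100% = median nuclei count of all wells on the same plate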); conditions: HUVEC TNFalpha-induced E-selectin immunofluorescence imaging, at 2 µM; inhibition: stronger effect = higher value; nuclei count: measured here: cell number, toxicity
[3] = Primary imaging screen for DUSP6 inhibitors that restore phospho-Erk in transfected HeLa cells, chemical complementation (AID 609;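 active = compounds giving at least 50% inhibition in the cell-based MKP-3 phosphatase rescue imaging test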;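 as to inhibition: phospho-Erk level distribution per well compared with pooled transfected vehicle control wells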); conditions: HeLa MKP-3 transfected, phospho-Erk imaging KS statistic, at 10 µM, cells stimulated with TPA for 15 min
[4] = target: Dual specificity protein phosphatase 6 (Homo sapiens) (UniProt Q16828); assay: as above; conditions: HeLa MKP-3 transfected, phospho-Erk imaging KS statistic; at 10 µM; stronger effect = higher value; cells stimulated with TPA for 15 min
[5] = target: Voltage-gated potassium channel subunit beta-2 (Rattus norvegicus) (UniProt P62483); assay: inhibitors of rat Kvbeta2 reductase activity – biochemical, NADPH fluorescence, primary screen (AID 622); conditions: recombinant KvBeta, 4-cyanobenzaldehyde reduction, at 10 µM, stronger effect = higher value;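 also: slope of raw intensity against log time taken from 70 to 1610 s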
[6] = target: Voltage-gated potassium channel subunit beta-2 (Rattus norvegicus) (UniProt P62483); assay: enhancers of rat Kvbeta2 NADPH turnover – biochemical, NADPH fluorescence, primary screen (AID 623;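 active = NADPH fluorescence slope more negative than the mean of all samples by about 3 SD, 99.7% confidence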;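 also: fluorescence intensity change per second fitted from 20 to 320 s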); conditions: Recombinant KvBeta, NADPH fluorescence decrease slope, 10 min; at 10 µM; stronger effect = lower value
[7] = target: Alpha-2C adrenergic receptor (Homo sapiens) (UniProt P18825); assay: compounds altering alpha2C-coupled GIRK flux – cell-based, HEK293 alpha2C/GIRK1/2, thallium flux, primary screen (AID 624;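 active = fluorescence slope after compound addition differing from the mean of all screened samples at 99.7% confidence, in either direction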;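 also: slope of fluorescence ratio to pre-addition baseline per second over 15 to 24 s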); conditions: thallium flux BTC fluorescence, at 10 µM, actives lie on both sides
[8] = inhibitors of larval lipid processing in zebrafish, primary screen, whole organism, PED6 fluorescence, gall bladder and intestine (AID 686;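 active = a full or partial loss of lipid-probe fluorescence in the fish gall bladder, intestine or both, judged by eye; inactive = no fluorescence loss, or compound toxic to the fish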;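 also: larvae 5 to 7 days old with five fish per well; signal comes from phospholipase A2 cleavage of quenched PED6 carried via bile; overnight exposure to compound and PED6 before scoring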); conditions: Zebrafish larvae PED6 lipid processing, fluorescence scoring; screened at 20 µM (by protocol)
Procedure, shortened: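 system = live zebrafish larvae aged 5-7 days, whole organism | probe or stimulus = ingested quenched lipid PED6 at 100 nM | doses = 20 µM single dose | timing = overnight exposure | detection = fluorescence microscopy with visual scoring of gall bladder and intestine | read-out = visual per-well fluorescence inhibition score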

[9] = loss of swimming-algae plug formation – whole organism, Chlamydomonas reinhardtii, WT vs cilia-less mutant, absorbance, 96-well, primary screen (AID 463189;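 active = inhibition at or above 50% relative to wild type and mutant plate controls; inactive = inhibition below 50%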;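 also: 0% = wild type cc124 cells in DMSO and 100% = ciliumless bld1 mutant cells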); conditions: Chlamydomonas reinhardtii gravitaxis, OD600 absorbance, 2 days; at 10 µM; stronger effect = higher value
[10] = measured here: cell density z-score
[11] = measured here: nuclear c-Myc green intensity z-score
[12] = measured here: nuclear pErk red intensity z-score, stronger effect = higher value

Sequence of Alpha-2C adrenergic receptor (Homo sapiens) (P18825 whole entry, looked up): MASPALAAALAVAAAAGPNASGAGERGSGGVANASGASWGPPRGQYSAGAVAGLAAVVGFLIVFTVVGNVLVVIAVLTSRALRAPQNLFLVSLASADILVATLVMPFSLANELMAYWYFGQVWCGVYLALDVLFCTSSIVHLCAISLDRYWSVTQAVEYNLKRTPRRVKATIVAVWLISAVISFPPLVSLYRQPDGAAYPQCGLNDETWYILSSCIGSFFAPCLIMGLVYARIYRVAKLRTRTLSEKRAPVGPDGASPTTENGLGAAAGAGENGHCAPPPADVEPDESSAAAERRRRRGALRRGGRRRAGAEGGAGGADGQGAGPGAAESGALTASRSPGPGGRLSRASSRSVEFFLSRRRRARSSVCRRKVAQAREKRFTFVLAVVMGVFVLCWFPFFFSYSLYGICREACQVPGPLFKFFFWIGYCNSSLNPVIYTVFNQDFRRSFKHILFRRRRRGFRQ
Sequence of Voltage-gated potassium channel subunit beta-2 (Rattus norvegicus) (P62483 whole entry, looked up): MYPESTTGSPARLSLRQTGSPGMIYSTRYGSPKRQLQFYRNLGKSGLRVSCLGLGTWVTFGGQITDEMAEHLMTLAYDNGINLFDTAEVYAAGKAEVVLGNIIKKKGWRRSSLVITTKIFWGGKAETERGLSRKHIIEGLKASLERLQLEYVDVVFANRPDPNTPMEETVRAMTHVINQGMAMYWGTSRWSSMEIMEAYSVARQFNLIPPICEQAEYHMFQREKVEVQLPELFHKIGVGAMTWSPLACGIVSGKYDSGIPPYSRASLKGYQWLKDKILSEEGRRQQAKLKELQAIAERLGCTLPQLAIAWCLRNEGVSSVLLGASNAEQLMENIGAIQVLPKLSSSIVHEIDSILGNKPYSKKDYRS
Sequence of Dual specificity protein phosphatase 6 (Homo sapiens) (Q16828 whole entry, looked up): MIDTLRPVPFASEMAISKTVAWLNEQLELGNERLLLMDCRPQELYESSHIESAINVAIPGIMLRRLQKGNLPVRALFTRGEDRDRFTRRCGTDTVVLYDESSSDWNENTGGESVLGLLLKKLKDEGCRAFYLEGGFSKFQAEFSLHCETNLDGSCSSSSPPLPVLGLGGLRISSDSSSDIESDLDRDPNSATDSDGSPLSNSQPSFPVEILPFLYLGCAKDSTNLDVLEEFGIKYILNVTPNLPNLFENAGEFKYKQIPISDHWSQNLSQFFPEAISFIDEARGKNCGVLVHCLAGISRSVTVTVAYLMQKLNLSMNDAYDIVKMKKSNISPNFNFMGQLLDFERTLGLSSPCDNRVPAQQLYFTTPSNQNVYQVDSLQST

SMILES | cell count [1] | inhibition [1] | inhibition [2] | nuclei count [2] [%] | z-score [3, 10] | z-score [3, 11] | z-score [3, 12] | inhibition [4] | fluorescence slope [5] | NADPH fluorescence slope [6] | slope [7] | outcome [8] | inhibition [9]
Nc1nnc(Cc2ccc(Cl)c(Cl)c2)s1 | 621 | 2.9% (inactive) | 33.3% (inactive) | 174 | 0.377 | 1.31 | -0.983 | -7.86% (inactive) | -0.369 (inactive) | -3.6e-05 (inactive) | 0.00535 (inactive) | inactive | 2.91% (inactive)
COc1ccc2oc(=O)c(-c3nc(C)cs3)cc2c1 | 523 | -9.3% (inactive) | -79.5% (inactive) | 135 | -0.969 | 0.963 | 1.41 | -2.07% (inactive) | -0.302 (inactive) | -3.5e-05 (inactive) | 0.00534 (inactive) | inactive | 26.4% (inactive)
COC(=O)CC1=NC(=O)CS1 | 690 | -4.3% (inactive) | -84.4% (inactive) | 164 | -1.27 | 0.428 | 1.11 | -7.28% (inactive) | -0.41 (inactive) | -8.9e-06 (inactive) | 0.00544 (inactive) | inactive | -1.11% (inactive)
Oc1c(C=Nc2cccnc2)sc2ccccc12 | 623 | -14.4% (inactive) | -17% (inactive) | 170 | 0.476 | 0.705 | 1.13 | -20.4% (inactive) | -0.405 (inactive) | -6e-05 (inactive) | 0.0055 (inactive) | inactive | -14.9% (inactive)
Nc1nnc(CC2=CCCCC2)s1 | 579 | -13.4% (inactive) | 28.3% (inactive) | 152 | -0.93 | 0.818 | -0.135 | -9.66% (inactive) | -0.396 (inactive) | -3.4e-05 (inactive) | 0.00749 (inactive) | inactive | 8.68% (inactive)
Cc1ccc2[nH]c3c(c2c1)CCCC3C(N)=O (stereo not given) | 548 | -27.5% (inactive) | -103% (inactive) | 183 | -1.12 | 0.929 | -1.27 | -16.8% (inactive) | -0.508 (inactive) | -2.9e-05 (inactive) | 0.00527 (inactive) | inactive | 3.14% (inactive)
Cn1c(=O)n(CCc2ccccc2)c(=O)c2c1ncn2Cc1ccccc1 | 505 | -1.6% (inactive) | 42.5% (inactive) | 115 | -0.468 | 1.76 | -0.503 | -6.48% (inactive) | -0.508 (inactive) | -0.000139 (inactive) | 0.00833 (inactive) | inactive | -10.3% (inactive)
CCOc1ccc2c(C)nc(NC3=NC(C)(C)C=C(C)N3)nc2c1 | 641 | -3.1% (inactive) | 46.4% (inactive) | 158 | -1.28 | 1.6 | 1.26 | -9.66% (inactive) | -0.373 (inactive) | -4.2e-05 (inactive) | 0.00624 (inactive) | inactive | 19.3% (inactive)
CC(Sc1nc(N2CCCCC2)c2c(c1C#N)CCCC2)C(=O)O (stereo not given) | 624 | 4.5% (inactive) | -96.1% (inactive) | 161 | -0.692 | 0.635 | -1.09 | 9.82% (inactive) | -0.301 (inactive) | 1.2e-06 (inactive) | 0.00467 (inactive) | inactive | -8.39% (inactive)
CC(C)c1cc(NCCCN2CCOCC2)n2c(nc3ccccc32)c1C#N | 548 | -21.3% (inactive) | -6.2% (inactive) | 155 | 1.24 | -0.267 | -1.5 | 6.51% (inactive) | -0.342 (inactive) | -1.7e-06 (inactive) | 0.00382 (inactive) | inactive | 5.12% (inactive)
